Data reported in ChEMBL document CHEMBL1240369, “Antiviral efficacy of the novel compound BIT225 against HIV-1 release from human macrophages” (Antimicrob Agents Chemother, 2010).
Activity calls are given as the source filed them. The rule behind the calls is not given here.

Experiments:
[1] = Cytotoxicity against human TZM-bl cells assessed as cell viability up to 20 uM by MTT assay; format: cell-based
[2] = Inhibition of Vpu ion channel in HIV1 1064.52 in human MDM assessed as inhibition of vrius release; set-up: species or system Human immunodeficiency virus 1
[3] = Selectivity index, ratio of TC50 for human MDM cells to EC50 for HIV1 92TH001 infected in human MDM cells; format: toxicity, cell-based; conditions: read-out: Selectivity Index
[4] = Selectivity index, ratio of TC50 for human MDM cells to EC50 for HIV1 92UG029 infected in human MDM cells; format: toxicity, cell-based; conditions: read-out: Selectivity Index
MDM [5] = experiment: Inhibition of Vpu ion channel in 0.05 MOI HIV1 Ba-L infected in 14 days differentiated human MDM cells assessed as number of gag copy; format: cell-based; conditions: Human immunodeficiency virus 1
Method in brief: (§1)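 MDM differentiated for 7, 10 or 14 days were infected with HIV-1 Ba-L across a range of MOIs, washed three times with PBS and cultured 7 days with 10 μM compound or equal-volume DMSO. On day 7 postinfection, supernatant RT activity was measured (and infectivity on TZM-bl cells). Cell lysates went to real-time PCR for LTR-gag DNA, normalised to albumin copies.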

MDM [6] = experiment: Inhibition of Vpu ion channel in 0.001 to 3 MOI HIV1 Ba-L infected in 7-14 days differentiated human MDM cells assessed as virus inhibition rate measured after 7 days; format: cell-based; conditions: Human immunodeficiency virus 1; method in brief: as §1
MDM [7] = experiment: Inhibition of Vpu ion channel in 0.001 MOI HIV1 Ba-L infected in 10 days differentiated human MDM cells assessed as viral inhibition by TZM-bl infectivity assay; format: cell-based; conditions: Human immunodeficiency virus 1; method in brief: as §1
MDM [8] = experiment: Inhibition of Vpu ion channel in 0.001 MOI HIV1 Ba-L infected in 14 days differentiated human MDM cells assessed as viral inhibition by RT assay; format: cell-based; set-up: scale not given: the % may be the effect or the level left; conditions: Human immunodeficiency virus 1; method in brief: as §1
MDM [9] = experiment: Inhibition of Vpu ion channel in 0.05 MOI HIV1 Ba-L acutely infected in 14 days differentiated human MDM cells assessed as reverse transcriptase activity after 21 days relative to control; format: cell-based; conditions: Human immunodeficiency virus 1
Method in brief: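 Day 14 MDM were acutely infected with HIV-1 Ba-L at MOI 0.05 for 3 h, washed three times with PBS, then cultured a further 7 days in DMEM10+ with 10 μM compound or equal DMSO. Virus release was measured as supernatant RT activity on day 21 of culture, relative to DMSO controls.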

MDM [10] = experiment: Inhibition of Vpu ion channel activity in 0.05 MOI HIV1 Ba-L chronically infected in 7-14 days differentiated human MDM cells assessed as viral inhibition measured after 7 days; format: cell-based; conditions: Human immunodeficiency virus 1
Method in brief: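 Day 14 MDM from 3 seronegative donors were infected with HIV-2, or with HIV-1 Ba-L as a positive control, at MOI 0.05 for 7 days. Cells were then washed free of extracellular virus and cultured ± 10 μM compound for a further 7 days. Day 28 supernatants were assayed for RT activity by chemiluminescent ELISA, with recombinant RT as the standard.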

[11] = target: Protease (Human immunodeficiency virus 1) (UniProt Q9YQ12); experiment: Inhibition of HIV1 protease assessed as substrate cleavage at 100 uM by cell free assay
Sequence of Protease (Human immunodeficiency virus 1) (Q9YQ12 as listed by the source): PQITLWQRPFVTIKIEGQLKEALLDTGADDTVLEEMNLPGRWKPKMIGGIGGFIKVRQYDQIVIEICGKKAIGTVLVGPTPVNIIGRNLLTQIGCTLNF
Method in brief: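 Cell-free fluorometric protease assay: compound (1–100 μM) was premixed with 2 μM quenched HIV-1 protease substrate 1. Background fluorescence (ex 340/em 490 nm) was read every 5 s for 5 min. HIV-1 protease was then added at 1.5% and cleavage followed for a further 5 min. LPV and EFV served as controls.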

[12] = tested on: Human immunodeficiency virus 1; experiment: Antiviral activity against HIV1 Ba-L in 14 days differentiated human MDM assessed as decrease in intracellular viral protein at 10 uM after 7 days by Western blot analysis; format: functional, organism-based
Method in brief: (§2)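 Day 14 MDM were chronically infected with HIV-1 Ba-L, then given 10 μM compound or DMSO and harvested on day 28. Lysates with equal total protein (checked by β-actin) were run on a 10% polyacrylamide gel and blotted to nitrocellulose. Blots were probed with HIV-1-seropositive human serum, then HRP anti-human IgG.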

[13] = tested on: Human immunodeficiency virus 1; experiment: Antiviral activity against HIV1 Ba-L in 14 days differentiated human MDM assessed as decrease in intracellular p24 level at 10 uM after 7 days by Western blot analysis; format: functional, organism-based; method in brief: as §2
PM1 = experiment: Inhibition of Vpu ion channel in 0.05 MOI HIV1 NL4-3 infected in PM1 cells assessed as viral inhibition measured at 10 uM after 7 days by […]; conditions: Human immunodeficiency virus 1

## Cn1cc(-c2cccc3cc(C(=O)NC(=N)N)ccc23)cn1
[1]
  Activity: Non-toxic
[2]
  EC50: 2700 nM
[3]
  selectivity ratio: 140
[4]
  selectivity ratio: 14
MDM [5]
  Activity: Active
MDM [6]
  Activity: Active
MDM [7]
  inhibition: 98.1%
MDM [8]
  Activity: 77%
MDM [9]
  Activity: < 6 U/ml
MDM [10]
  inhibition: 66.6%
[11]
  Activity: inactive
[12]
  Activity: inactive
[13]
  Activity: Active
PM1
  inhibition: 21%
